Key:
[1] = Ratio of drug level in brain to plasma in Sprague-Dawley rat at 5 mg/kg, sc after 1 hr; assay type: ADME, organism-based; set-up: dose 5 mg/kg, route subcutaneous; details: brain and plasma, read-out: BPR
Summary of the method: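 Male Sprague–Dawley rats (n = 3 per time point) received 5 mg/kg subcutaneously. Plasma (cardiac puncture after CO2 euthanasia), brain and CSF were collected at 0.5, 1, 2 and 4 h. Drug levels were measured by LC/MS/MS. Ratio is taken from the average brain and plasma concentrations at 1 h.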

MDR = assay: Permeability from apical to basolateral side of MDCK cells over expressing MDR; details: dog, MDCK-MDR1

| Kp at 1 h [1] | Papp (apical to basal) (MDR) [×10⁻⁶ cm/s] | SMILES |
| --- | --- | --- |
| 1.86 |  | COc1ccccc1[C@H]1CN(c2cc(-c3ccncn3)cc(=O)n2C)CCO1 |
|  | 13.9 | Cc1cc(-c2cc(-c3ccccc3)nc(=O)[nH]2)ccc1O |
| 0.35 |  | COc1ccccc1CCNc1cc(-c2ccncn2)cc(=O)n1C |
| 0.96 |  | Cn1c(N2CCC(O)(c3ccccc3)CC2)cc(-c2ccncn2)cc1=O |

— ChEMBL document CHEMBL1681660, “6-amino-4-(pyrimidin-4-yl)pyridones: novel glycogen synthase kinase-3β inhibitors” (Bioorg Med Chem Lett, 2011)
